Data set [1] in a line: Apparent permeability across human Caco2 cells after 2 hrs by LC-MS method. It counts as ADME, cell-based. The note with it: Caco-2. The gist of the method:
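Caco-2 monolayers checked for integrity, then dosed alongside high- and low-permeability controls. Apical and basal samples taken at 2 h. Four transport conditions: A-B at pH 6.5/7.4 (0% or 0.5% BSA apical, 5% BSA basal), and A-B and B-A at pH 7.4/7.4 (0.5% BSA both sides). Compound quantified by LC/MS. Rapid transport defined as Papp >20 nm/s.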

For data set [2], the target named is T1, Alpha-2A adrenergic receptor (Homo sapiens) (UniProt P08913).
T1 sequence (whole entry): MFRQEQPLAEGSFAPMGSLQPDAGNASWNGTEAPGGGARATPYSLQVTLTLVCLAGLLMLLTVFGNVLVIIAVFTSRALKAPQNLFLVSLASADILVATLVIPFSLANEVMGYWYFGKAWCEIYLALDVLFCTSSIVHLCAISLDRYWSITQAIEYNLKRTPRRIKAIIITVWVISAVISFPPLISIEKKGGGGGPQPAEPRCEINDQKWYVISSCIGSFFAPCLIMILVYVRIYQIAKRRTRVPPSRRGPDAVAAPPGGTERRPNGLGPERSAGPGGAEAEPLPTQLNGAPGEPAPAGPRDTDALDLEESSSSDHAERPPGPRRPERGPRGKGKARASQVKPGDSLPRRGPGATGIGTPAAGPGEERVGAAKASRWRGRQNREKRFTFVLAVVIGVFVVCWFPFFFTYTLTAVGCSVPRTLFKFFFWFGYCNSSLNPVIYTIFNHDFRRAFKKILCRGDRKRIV
Briefly: Displacement of [3H]RX 821002 from recombinant human alpha 2A adrenergic receptor expressed in CHO cells at 10 uM after 60 mins by scintillation counting method relative to control. It counts as cell-based.

Data set [3] is described as follows: Metabolic stability in human liver microsomes assessed as parent compound remaining in presence of NADPH by LC-MS/MS method. It counts as ADME. Put shortly:
(§1)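 Compound incubated with liver microsomes (human or mouse) plus NADPH at 37 °C. Loss of parent was followed by LC-MS-MS and reported as percent. Stability bands: low <40%, medium 40–60%, high >60%.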
(Liver microsomes are vesicles of endoplasmic reticulum, rich in cytochrome P450 enzymes.)

In data set [4] the target is T2, C-X-C chemokine receptor type 3 (Homo sapiens, UniProt P49682).
T2 sequence (P49682 whole entry): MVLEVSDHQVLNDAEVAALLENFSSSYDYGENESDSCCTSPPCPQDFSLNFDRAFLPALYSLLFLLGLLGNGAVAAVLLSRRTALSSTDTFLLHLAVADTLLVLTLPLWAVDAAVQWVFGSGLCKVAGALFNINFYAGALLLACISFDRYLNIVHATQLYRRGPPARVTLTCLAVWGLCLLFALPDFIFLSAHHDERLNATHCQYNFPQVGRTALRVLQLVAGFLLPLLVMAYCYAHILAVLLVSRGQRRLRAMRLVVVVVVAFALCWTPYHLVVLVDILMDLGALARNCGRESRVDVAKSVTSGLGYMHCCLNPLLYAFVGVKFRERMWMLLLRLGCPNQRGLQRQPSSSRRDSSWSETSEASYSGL
Briefly: Displacement of [125I]-CXCL10 from human recombinant CXCR3 transfected in Flp-In-CHO cell membranes after 60 mins by gamma counting method. (In general: Displacement assays read how much labelled ligand stays bound in the presence of the test substance.)

Data set [5] is described as follows: Metabolic stability in mouse liver microsomes assessed as parent compound remaining in presence of NADPH by LC-MS/MS method. It counts as ADME. Put shortly: as §1
Data set [6] has as its target Mu-type opioid receptor (Homo sapiens) (UniProt P35372). Briefly: Displacement of [3H]DAMGO from recombinant human mu opioid receptor expressed in HEK293 cells at 10 uM after 60 mins by scintillation counting method relative to control. It counts as cell-based.
Data set [7] has as its target Histamine H1 receptor (Homo sapiens) (UniProt P35367). Briefly: Displacement of [3H]pyrilamine from recombinant human histamine H1 receptor expressed in HEK293 cells at 10 uM after 60 mins by scintillation counting method relative to control. It counts as cell-based.
Data set [8] deals with T3, Muscarinic acetylcholine receptor M2 (Homo sapiens) (UniProt P08172).
T3 sequence (whole entry): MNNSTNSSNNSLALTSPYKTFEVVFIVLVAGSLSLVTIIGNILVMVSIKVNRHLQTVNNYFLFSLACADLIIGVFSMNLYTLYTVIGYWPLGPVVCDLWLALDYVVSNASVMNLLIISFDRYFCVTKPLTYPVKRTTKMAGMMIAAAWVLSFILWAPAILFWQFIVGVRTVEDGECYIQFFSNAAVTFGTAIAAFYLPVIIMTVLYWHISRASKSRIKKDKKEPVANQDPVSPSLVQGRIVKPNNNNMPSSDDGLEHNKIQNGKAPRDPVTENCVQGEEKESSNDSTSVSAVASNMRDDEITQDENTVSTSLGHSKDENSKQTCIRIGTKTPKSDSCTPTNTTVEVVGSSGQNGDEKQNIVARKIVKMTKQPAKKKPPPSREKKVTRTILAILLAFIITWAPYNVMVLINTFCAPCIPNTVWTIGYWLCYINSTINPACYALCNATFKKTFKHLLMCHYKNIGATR
Briefly: Displacement of [3H]AF-DX384 from recombinant human muscarinic M2 receptor expressed in CHO cells at 10 uM after 60 mins by scintillation counting method relative to control. It counts as cell-based.

Data set [9] has as its target T4, Alpha-1A adrenergic receptor (Homo sapiens) (UniProt P35348).
T4 sequence (whole entry): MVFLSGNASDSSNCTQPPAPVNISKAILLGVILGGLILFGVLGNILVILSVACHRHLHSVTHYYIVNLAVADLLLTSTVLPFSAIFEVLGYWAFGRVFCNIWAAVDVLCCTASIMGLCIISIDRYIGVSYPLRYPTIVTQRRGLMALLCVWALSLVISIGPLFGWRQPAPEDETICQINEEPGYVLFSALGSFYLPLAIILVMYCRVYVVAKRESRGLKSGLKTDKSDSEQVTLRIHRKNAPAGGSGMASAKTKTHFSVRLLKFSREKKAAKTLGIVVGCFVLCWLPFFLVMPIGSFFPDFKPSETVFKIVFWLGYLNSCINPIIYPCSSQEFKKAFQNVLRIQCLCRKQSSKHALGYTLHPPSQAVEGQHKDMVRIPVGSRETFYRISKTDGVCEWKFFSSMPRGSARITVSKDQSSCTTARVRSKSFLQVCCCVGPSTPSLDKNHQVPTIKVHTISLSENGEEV
Briefly: Displacement of [3H]prazosin from recombinant human alpha 1A adrenergic receptor expressed in CHO cells at 10 uM after 60 mins by scintillation counting method relative to control. It counts as cell-based.

Data set [10] has as its target T2, C-X-C chemokine receptor type 3. Briefly: Antagonist activity at human Galphai4qi4-coupled CXCR3A expressed in engineered CHO cells assessed as inhibition of IP-10-induced calcium mobilization by FLIPR assay. It counts as functional, cell-based. A general note: A change in cytosolic calcium serves as a functional read-out for many receptors and channels.
The target in data set [11] is T5, Muscarinic acetylcholine receptor M1 (Homo sapiens) (UniProt P11229).
T5 sequence (whole entry): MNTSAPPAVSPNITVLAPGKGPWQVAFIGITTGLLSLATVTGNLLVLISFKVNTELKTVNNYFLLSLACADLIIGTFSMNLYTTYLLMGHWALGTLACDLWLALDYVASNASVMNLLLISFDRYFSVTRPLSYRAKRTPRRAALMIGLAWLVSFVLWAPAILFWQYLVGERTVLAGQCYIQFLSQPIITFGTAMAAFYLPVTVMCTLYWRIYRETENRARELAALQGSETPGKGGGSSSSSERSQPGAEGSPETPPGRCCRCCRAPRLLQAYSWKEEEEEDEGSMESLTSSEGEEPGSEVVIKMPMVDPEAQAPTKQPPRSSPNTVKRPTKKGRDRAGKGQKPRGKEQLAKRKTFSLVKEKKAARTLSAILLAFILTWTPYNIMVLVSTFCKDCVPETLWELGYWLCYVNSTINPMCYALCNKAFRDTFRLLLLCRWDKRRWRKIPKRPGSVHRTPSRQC
Briefly: Displacement of [3H]pirenzepine from recombinant human muscarinic M1 receptor expressed in CHO cells at 10 uM after 60 mins by scintillation counting method relative to control. It counts as cell-based.

The nature of data set [12]: Intrinsic clearance in human hepatocytes assessed per 10^6 cells at 5 uM. It counts as ADME, cell-based, Hepatocyte.
Data set [13] is described as follows: Absolute oral bioavailability in Balb/c mouse at 10 mg/kg. It counts as ADME, organism-based. The following applies: in vivo. The gist of the method:
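Male Balb/c mice dosed once orally at 10 mg/kg and once intravenously at 3 mg/kg. Either 4 animals per route were profiled individually, or sparse sampling used 24 mice with 3 per time point for mean profiles. Absolute oral bioavailability was derived from the two routes.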

Data set [14] can be described thus: Chemical stability of the compound in 1:1 acetonitrile-water at pH 6.5 after 48 hrs by LC-MS method. It counts as physicochemical. The following applies: buffer, pH 6.5, 48 h.

A word on the Papp: it is the rate of passage across a membrane or cell layer, normalised by area and donor concentration. For orientation: inhibition means how much of the control response was suppressed. One may read the pIC50 as the IC50 on a negative log10 scale, so that one unit is a factor of ten. As usually defined, the bioavailability is dose-corrected exposure relative to a reference, in per cent. High values mean good availability, low ones poor availability.

Structures are written as SMILES. pIC50: −log10 of the molar value.

Sequence of Mu-type opioid receptor (Homo sapiens) (P35372 whole entry): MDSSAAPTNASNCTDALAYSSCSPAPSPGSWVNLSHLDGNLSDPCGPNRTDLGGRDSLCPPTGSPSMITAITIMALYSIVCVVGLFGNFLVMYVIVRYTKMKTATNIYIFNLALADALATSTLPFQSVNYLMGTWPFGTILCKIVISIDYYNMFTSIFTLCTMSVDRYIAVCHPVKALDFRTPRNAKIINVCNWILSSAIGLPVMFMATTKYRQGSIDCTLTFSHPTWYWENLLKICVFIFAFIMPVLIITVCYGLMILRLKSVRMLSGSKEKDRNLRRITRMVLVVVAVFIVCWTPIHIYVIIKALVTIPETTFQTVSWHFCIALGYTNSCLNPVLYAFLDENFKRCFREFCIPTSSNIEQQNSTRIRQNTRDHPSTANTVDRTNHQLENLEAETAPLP
Sequence of Histamine H1 receptor (Homo sapiens) (P35367 whole entry): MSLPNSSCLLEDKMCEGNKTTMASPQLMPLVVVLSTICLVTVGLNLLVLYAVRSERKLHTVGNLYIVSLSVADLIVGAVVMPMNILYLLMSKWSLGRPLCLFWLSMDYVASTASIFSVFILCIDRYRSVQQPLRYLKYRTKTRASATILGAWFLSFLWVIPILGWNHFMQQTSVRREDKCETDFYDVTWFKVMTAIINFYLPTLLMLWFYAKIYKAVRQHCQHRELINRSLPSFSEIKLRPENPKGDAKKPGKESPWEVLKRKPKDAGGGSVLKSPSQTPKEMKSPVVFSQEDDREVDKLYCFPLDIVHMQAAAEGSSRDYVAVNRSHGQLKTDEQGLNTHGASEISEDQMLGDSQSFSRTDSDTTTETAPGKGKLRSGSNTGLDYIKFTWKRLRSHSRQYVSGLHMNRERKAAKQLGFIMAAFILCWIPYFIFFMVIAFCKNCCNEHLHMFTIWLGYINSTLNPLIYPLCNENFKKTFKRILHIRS

As to `COc1cc(CN(C)C(C)c2ccc3c(c2)CCO3)ccc1OCCN1C(=O)CCC1=O` (configuration not stated), the Papp at 2 h in data set [1] amounted to 5.62 ×10⁻⁶ cm/s. For the same molecule, the inhibition in data set [2], in data set [6], in data set [7], in [8] and in data set [9] was above 65% each time. In addition, the Stability stood at 53% in data set [3] and 52% in [5]. The figures for the pIC50 in [4] and in data set [10] were 6.39 and 7.13, respectively.
With `Cc1cc(CN(C[C@H]2CC[C@H](C(=O)O)CC2)[C@H]2CCc3cc(Cl)ccc32)ccc1OCCN1C(=O)CCC1=O`, the Papp at 2 h in [1] stood at 8.12 ×10⁻⁶ cm/s. Besides, the Stability in [3] stood at 78%; in [5], 91%. In addition, the inhibition in data set [6] was 87%; in data set [11], 82%; in data set [8], 92%. The molecule also returned a CLH in data set [12] of 0.09 mL/h. In addition, the bioavailability in data set [13] is 69%.
Turning to `COc1cc(CN(C[C@H]2CC[C@H](C(=O)O)CC2)C(C)c2ccc3c(c2)CCO3)ccc1OCCN1C(=O)COC1=O` (some centres not stated), the Stability entry in [14] was “Unstable”; in data set [3], 88%; in [5], 93%. In data set [1], the Papp at 2 h was found to be 1.16 ×10⁻⁶ cm/s.

(Values after ChEMBL document CHEMBL3864163, “I. Discovery of a novel series of CXCR3 antagonists. Multiparametric optimization of N,N-disubstituted benzylamines” (Bioorg Med Chem Lett, 2016).)
